{"source": "ChEMBL document CHEMBL3352313", "about": "(J Med Chem, 2014)", "key": {"[1]": {"molecular_target": "T1, Muscarinic acetylcholine receptor M5 (Homo sapiens) (UniProt P08912)", "T1 sequence (whole entry)": "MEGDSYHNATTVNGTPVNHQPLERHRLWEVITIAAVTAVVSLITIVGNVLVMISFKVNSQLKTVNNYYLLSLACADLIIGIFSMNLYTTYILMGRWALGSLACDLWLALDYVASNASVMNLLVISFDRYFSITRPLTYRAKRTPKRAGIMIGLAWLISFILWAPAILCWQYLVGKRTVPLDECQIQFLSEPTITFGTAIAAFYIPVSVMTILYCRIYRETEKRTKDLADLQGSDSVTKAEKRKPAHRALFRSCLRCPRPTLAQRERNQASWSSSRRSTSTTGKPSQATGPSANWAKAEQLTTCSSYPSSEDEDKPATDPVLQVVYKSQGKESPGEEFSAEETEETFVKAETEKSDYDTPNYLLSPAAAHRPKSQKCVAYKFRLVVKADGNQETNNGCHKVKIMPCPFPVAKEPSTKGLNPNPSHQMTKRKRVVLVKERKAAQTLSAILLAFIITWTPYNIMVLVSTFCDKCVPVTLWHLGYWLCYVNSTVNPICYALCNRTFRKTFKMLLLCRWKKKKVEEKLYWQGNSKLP", "experiment": "Positive allosteric modulator activity at human muscarinic acetylcholine receptor subtype 5 expressed in CHO cells assessed as fold shift in acetylcholine-induced response at 10 uM by calcium mobilization assay", "type": "functional, cell-based", "procedure,_shortened": "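In hM5 CHO cells by calcium mobilization, PAM at a fixed 10 μM or vehicle is added before an ACh concentration-response curve. Fold shift is the ratio of ACh potency without PAM to potency with PAM.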"}, "[2]": {"molecular_target": "T2, Muscarinic acetylcholine receptor M4 (Homo sapiens, UniProt P08173)", "T2 sequence (P08173 whole entry)": "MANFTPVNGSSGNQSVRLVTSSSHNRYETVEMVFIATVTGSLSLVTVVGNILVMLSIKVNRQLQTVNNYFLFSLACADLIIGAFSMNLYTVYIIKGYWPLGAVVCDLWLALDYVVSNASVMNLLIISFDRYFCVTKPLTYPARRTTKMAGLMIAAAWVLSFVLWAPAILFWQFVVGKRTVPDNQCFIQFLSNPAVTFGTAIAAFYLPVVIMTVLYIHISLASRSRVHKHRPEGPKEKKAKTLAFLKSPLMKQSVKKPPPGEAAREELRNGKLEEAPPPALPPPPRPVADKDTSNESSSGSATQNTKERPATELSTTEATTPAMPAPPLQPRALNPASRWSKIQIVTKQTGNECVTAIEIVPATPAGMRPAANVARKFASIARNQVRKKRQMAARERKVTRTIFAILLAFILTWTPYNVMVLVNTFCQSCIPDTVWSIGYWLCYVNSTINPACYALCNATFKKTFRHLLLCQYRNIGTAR", "experiment": "Activity at human muscarinic acetylcholine receptor subtype 4 expressed in CHO cells co-transfected with chimeric Gqi5 by calcium mobilization assay", "type": "functional, cell-based", "procedure,_shortened": "(§1)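 Muscarinic subtype selectivity by fluorescence calcium mobilization in highly expressing CHO lines with similar receptor levels; Gi/o-coupled M2 and M4 cells co-transfected with chimeric Gqi5 to couple to Ca2+ mobilization. Read-outs are PAM EC50 and ACh max response. Mean ± SEM of at least three independent determinations.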"}, "[3]": {"molecular_target": "Muscarinic acetylcholine receptor M3 (Homo sapiens, UniProt P20309)", "sequence (P20309 whole entry)": "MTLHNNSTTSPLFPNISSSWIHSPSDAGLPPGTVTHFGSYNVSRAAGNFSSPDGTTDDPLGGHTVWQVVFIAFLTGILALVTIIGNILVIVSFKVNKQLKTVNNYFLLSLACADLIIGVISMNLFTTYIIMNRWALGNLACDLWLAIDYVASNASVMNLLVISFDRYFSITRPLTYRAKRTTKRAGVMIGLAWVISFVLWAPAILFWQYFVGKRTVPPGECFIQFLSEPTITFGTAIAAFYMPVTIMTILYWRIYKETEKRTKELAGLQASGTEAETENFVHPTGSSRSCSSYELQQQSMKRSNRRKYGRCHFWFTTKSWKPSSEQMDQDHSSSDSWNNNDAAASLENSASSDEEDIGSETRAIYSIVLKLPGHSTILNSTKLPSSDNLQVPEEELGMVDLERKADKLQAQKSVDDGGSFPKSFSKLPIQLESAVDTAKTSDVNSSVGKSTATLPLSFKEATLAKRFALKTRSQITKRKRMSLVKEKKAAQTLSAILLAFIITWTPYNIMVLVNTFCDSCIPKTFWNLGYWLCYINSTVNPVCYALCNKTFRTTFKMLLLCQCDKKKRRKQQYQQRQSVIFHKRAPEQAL", "experiment": "Activity at human muscarinic acetylcholine receptor subtype 3 expressed in CHO cells by calcium mobilization assay", "type": "functional, cell-based", "procedure,_shortened": "as §1"}, "[4]": {"molecular_target": "T3, Muscarinic acetylcholine receptor M1 (Homo sapiens, UniProt P11229)", "T3 sequence (P11229 whole entry)": "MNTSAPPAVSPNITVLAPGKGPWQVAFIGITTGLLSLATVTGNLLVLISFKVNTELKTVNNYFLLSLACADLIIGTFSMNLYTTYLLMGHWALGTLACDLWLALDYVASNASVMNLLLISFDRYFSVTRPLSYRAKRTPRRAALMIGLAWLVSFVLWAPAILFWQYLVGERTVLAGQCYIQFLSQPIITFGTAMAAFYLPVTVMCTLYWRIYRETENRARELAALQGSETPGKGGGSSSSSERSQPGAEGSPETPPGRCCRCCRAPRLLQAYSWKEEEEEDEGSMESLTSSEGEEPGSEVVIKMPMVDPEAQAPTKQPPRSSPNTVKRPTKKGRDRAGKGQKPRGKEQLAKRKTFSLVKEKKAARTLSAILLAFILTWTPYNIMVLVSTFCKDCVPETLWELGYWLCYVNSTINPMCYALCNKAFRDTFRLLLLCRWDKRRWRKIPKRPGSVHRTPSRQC", "experiment": "Activity at human muscarinic acetylcholine receptor subtype 1 expressed in CHO cells by calcium mobilization assay", "type": "functional, cell-based", "procedure,_shortened": "as §1"}, "[5]": {"molecular_target": "T4, Muscarinic acetylcholine receptor M5 (Rattus norvegicus, UniProt P08911)", "T4 sequence (P08911 whole entry)": "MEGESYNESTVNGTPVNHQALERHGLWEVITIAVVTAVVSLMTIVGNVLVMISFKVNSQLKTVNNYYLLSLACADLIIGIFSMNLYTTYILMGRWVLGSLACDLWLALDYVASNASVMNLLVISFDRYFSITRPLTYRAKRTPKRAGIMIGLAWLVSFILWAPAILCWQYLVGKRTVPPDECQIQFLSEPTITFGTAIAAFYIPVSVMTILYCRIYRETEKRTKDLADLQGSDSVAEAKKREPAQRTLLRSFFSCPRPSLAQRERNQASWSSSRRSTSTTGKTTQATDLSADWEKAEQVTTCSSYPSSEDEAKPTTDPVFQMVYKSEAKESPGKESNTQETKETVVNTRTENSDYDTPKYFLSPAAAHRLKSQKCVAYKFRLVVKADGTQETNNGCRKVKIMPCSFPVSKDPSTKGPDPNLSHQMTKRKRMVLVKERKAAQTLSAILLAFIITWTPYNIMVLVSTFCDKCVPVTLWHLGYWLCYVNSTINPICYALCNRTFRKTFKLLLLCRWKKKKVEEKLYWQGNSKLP", "experiment": "Activity at rat muscarinic acetylcholine receptor subtype 5 expressed in CHO cells by calcium mobilization assay", "type": "functional, cell-based", "procedure,_shortened": "as §1"}, "[6]": {"molecular_target": "Muscarinic acetylcholine receptor M3 (Rattus norvegicus, UniProt P08483)", "sequence (P08483 whole entry)": "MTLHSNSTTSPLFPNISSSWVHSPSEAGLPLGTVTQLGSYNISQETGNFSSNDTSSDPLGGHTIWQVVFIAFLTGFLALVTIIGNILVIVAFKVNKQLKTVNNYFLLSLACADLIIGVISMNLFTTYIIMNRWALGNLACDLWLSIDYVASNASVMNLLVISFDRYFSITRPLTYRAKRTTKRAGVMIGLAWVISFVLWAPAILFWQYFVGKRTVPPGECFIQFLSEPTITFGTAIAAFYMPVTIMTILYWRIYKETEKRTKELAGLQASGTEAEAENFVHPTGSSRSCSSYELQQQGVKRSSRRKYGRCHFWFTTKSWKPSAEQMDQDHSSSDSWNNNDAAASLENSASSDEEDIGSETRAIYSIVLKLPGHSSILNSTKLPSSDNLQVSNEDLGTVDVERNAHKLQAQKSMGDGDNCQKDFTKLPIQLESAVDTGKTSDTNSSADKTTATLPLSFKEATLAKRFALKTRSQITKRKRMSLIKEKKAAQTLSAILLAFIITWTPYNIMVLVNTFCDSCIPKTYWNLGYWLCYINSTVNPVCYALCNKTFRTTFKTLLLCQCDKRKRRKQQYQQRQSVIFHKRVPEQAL", "experiment": "Activity at rat muscarinic acetylcholine receptor subtype 3 expressed in CHO cells by calcium mobilization assay", "type": "functional, cell-based", "procedure,_shortened": "as §1"}, "Homo sapiens [7]": {"species_on_record": "Homo sapiens", "experiment": "Selectivity index, ratio of EC50 for human muscarinic acetylcholine receptor subtype 1 to EC50 for human muscarinic acetylcholine receptor subtype 5"}, "Homo sapiens [8]": {"species_on_record": "Homo sapiens", "experiment": "Selectivity index, ratio of EC50 for human muscarinic acetylcholine receptor subtype 3 to EC50 for human muscarinic acetylcholine receptor subtype 5"}, "[9]": {"experiment": "Fraction unbound in rat brain at 5 uM incubated for 4 hrs at 37 degC by equilibrium dialysis based LC/MS/MS analysis", "type": "ADME, tissue-based", "procedure,_shortened": "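Fraction unbound measured in rat and human plasma and in rat brain homogenate.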"}, "Rattus norvegicus [10]": {"tested_on": "Rattus norvegicus", "experiment": "Brain to plasma partition coefficient, Kp of the compound in Sprague-Dawley rat 1 mg/kg, iv administered as single dose after 15 mins by LC/MS/MS utilizing electrospray ionization method", "type": "ADME, organism-based", "set-up": "dose 1 mg/kg, route intravenous", "settings": "0.25 h", "procedure,_shortened": "(§2)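 Male Sprague–Dawley rats (n = 3) dosed 1 mg/kg intravenously. Brain and plasma levels at 15 min after administration give Kp. Kp,uu is the unbound brain-plasma partition coefficient.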"}, "Rattus norvegicus [11]": {"tested_on": "Rattus norvegicus", "experiment": "Unbound brain-to-plasma concentration ratio in Sprague-Dawley rat 1 mg/kg, iv administered as single dose after 15 mins by LC/MS/MS utilizing electrospray ionization method", "type": "ADME, organism-based", "set-up": "dose 1 mg/kg, route intravenous", "settings": "0.25 h", "procedure,_shortened": "as §2"}, "[12]": {"experiment": "Apparent permeability in human Caco2 cells", "type": "ADME, cell-based", "settings": "caco-2"}}, "data": [{"smiles": "CCN(Cc1ccccc1C(F)(F)F)C(=O)C1CCN(S(=O)(=O)c2ccc3[nH]ncc3c2)CC1", "values": [{"measurement": "fold change (FC)", "setting": "[1]", "value": 9}, {"measurement": "EC50", "setting": "[2]", "value": "> 30", "unit": "µM"}, {"measurement": "EC50", "setting": "[3]", "value": 2.1, "unit": "µM"}, {"measurement": "EC50", "setting": "[4]", "value": 5.4, "unit": "µM"}, {"measurement": "EC50", "setting": "[5]", "value": 0.61, "unit": "µM"}, {"measurement": "EC50", "setting": "[6]", "value": 3.1, "unit": "µM"}, {"measurement": "Ratio EC50", "setting": "Homo sapiens [7]", "value": "> 10"}, {"measurement": "Ratio EC50", "setting": "Homo sapiens [8]", "value": "> 10"}, {"measurement": "Fu", "setting": "[9]", "value": 0.011}, {"measurement": "Kp", "setting": "Rattus norvegicus [10]", "value": 0.36}, {"measurement": "K(p,uu,brain)", "setting": "Rattus norvegicus [11]", "value": 0.28}, {"measurement": "Papp", "setting": "[12]", "value": 2.5, "unit": "×10⁻⁵ cm/s"}]}]}
